Pf Dd2 inh: P. falciparum Dd2 growth inhibition | SYBR Green, 72 h; stronger effect = lower value | activity change, % at 10 µM | 2.3% of 94,000 active | AID 1159554; in the data active means activity change below about -80%; inconclusive means no clear call, values can overlap the other calls
IDH1 R132H inh: IDH1 R132H (human) inhibition; IDH1 R132H reductase, diaphorase/resazurin fluorescence, 60 min; AID 624101; inhibition, % at 10 µM; O75874; 0.18% of 70,000 active; in the data active means inhibition above about 34%; inconclusive means no clear call, values can overlap the other calls; inactive means below about 11%;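 further: 0% = DMSO and 100% = no enzyme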
Target sequence (O75874 whole entry R132H): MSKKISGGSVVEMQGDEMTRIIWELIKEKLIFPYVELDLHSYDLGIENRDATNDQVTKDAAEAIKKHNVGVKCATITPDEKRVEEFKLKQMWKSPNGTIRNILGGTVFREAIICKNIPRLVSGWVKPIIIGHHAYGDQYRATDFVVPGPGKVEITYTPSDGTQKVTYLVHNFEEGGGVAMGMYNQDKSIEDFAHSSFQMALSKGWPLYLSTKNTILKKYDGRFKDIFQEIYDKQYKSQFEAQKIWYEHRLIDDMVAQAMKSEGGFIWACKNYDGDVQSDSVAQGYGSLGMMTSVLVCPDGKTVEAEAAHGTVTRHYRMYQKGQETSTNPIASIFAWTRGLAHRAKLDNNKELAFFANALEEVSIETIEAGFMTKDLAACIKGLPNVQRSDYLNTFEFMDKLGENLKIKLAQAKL
T cruzi growth-1: blocks T. cruzi growth in NIH3T3 culture; 5.9% of 77,000 active; AID 624255; T. cruzi beta-gal in NIH3T3, GalScreen luminescence, 90 h; inhibition, % at 8.34 µM;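 active means mean inhibition above about 93%, with at least 55% of replicates each passing it, limit read from the data, passing the limit was not always enough; inconclusive means only one of those two conditions holds; inactive means neither condition holds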
GASC1 inh: inhibitors of human demethylase GASC-1 KDM4C. 0.15% of 96,000 active. inhibition, % at 12.5 µM. Q9H3R0. GST-KDM4C 2-372, H3K9me3 peptide, LANCE TR-FRET;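 active means mean replicate inhibition above about 25%, with at least 55% of replicates also reaching it, limit read from the data, passing the limit was not always enough; inconclusive means only one of those two conditions met; inactive means neither condition met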
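System – N-terminal GST-fused human GASC-1 (KDM4C) fragment, residues 2-372 · Input – enzyme final amount 10 nM · Technique – LANCE TR-FRET, Eu antibody, ULight-streptavidin, EDTA, ex 340 nm, em 618/671 nm · Medium – HEPES buffer, pH 7.5, plus ascorbate · Incubation – enzyme reaction 30 min, then detection 60 min, both room temperature · Reagent – H3K9me3 peptide with Fe(II)/2OG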
T cruzi growth-2: Trypanosoma cruzi proliferation inhibition. shares compounds with T cruzi growth-1. T. cruzi beta-gal in NIH3T3, GalScreen luminescence, 90 h. inhibition, % at 8.35 µM. 72% of 5,600 active. AID 651739;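 active means mean replicate inhibition above about 95% and at least 55% of replicates individually reaching it, limit read from the data; inconclusive means only one of the two criteria is met; inactive means neither criterion is met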
T cruzi growth-3: inhibitors of T. cruzi proliferation; shares compounds with T cruzi growth-1; T. cruzi beta-gal in NIH3T3, GalScreen luminescence, 90 h; inhibition, % at 2.09 µM; 21% of 5,600 active;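 active means mean inhibition above about 95%, with at least 55% of replicates also reaching it, limit read from the data; inconclusive means meets just one of the two conditions; inactive means meets neither condition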;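 further: plate controls were neutral control median for no effect and positive control median for full effect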
NIH3T3 tox: NIH/3T3 (mouse) viability loss; shares compounds with T cruzi growth-1; NIH/3T3 viability, CellTiter-Glo ATP luminescence, 90 h; cytotoxicity (signal decrease), % at 8.35 µM; 14% of 5,600 active;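 active means mean signal decrease across replicates above about 35% based on untreated-well scatter, with enough replicates individually passing, limit read from the data; inconclusive means no rule stated though some were filed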;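 further: 0% = median of neutral control wells and 100% = median of positive control wells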
NIH3T3 tox 2: NIH/3T3 (mouse) viability loss | AID 651744 | 56% of 5,600 active | inhibition, % at 24.9 µM | shares compounds with T cruzi growth-1 | NIH/3T3 viability, CellTiter-Glo ATP luminescence, 90 h;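 active means mean loss of cell viability signal at or above a set limit, and enough replicates individually reaching it; inconclusive means meets only the mean limit or only the replicate share; inactive means meets neither condition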;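 further: 0% = median of neutral control wells and 100% = median of positive control wells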
Numbers without * were called inactive; u = inconclusive; x = no result shown. A selection: hits, their analogues and other compounds. The true share with any hit is near 5.9%.

SMILES	Pf Dd2 inh	IDH1 R132H inh	T cruzi growth-1	GASC1 inh	T cruzi growth-2	T cruzi growth-3	NIH3T3 tox	NIH3T3 tox 2
O=S(=O)(c1ccccc1F)N1CCCCN2[C@H](CO)[C@H](c3ccc(-c4ccncc4)cc3)[C@H]2C1	-16	x	102*	-1	105*	35	9	0
C[C@H](CO)N1C[C@H](C)[C@H](CN(C)Cc2ccc(C(=O)Nc3ccccc3N)cc2)OCc2cnnn2CCCC1=O	-26	-5	106*	-1	108*	59	18	26
COc1cccc(C(=O)c2oc3ccccc3c2NC(=O)CCc2ccccc2)c1	x	0	x	x	x	x	x	x
COc1ccc(NC(=O)Nc2ccc3c(c2)C(=O)N([C@@H](C)CO)C[C@H](C)[C@@H](CN(C)S(=O)(=O)c2ccc(Cl)cc2)OCCCC[C@@H](C)O3)cc1	-80	5	107*	-1	109*	112*	1	18
C[C@H](CO)N1C[C@H](C)[C@H](CN(C)C(=O)Nc2ccc(C(F)(F)F)cc2)Oc2c(cccc2N(C)C)C1=O	-11	0	96*	1	91	17	3	11
COc1ccc(-c2ccc3c(c2)O[C@@H](CN(C)C(=O)Nc2ccccc2F)[C@H](C)CN([C@@H](C)CO)S3(=O)=O)cc1	-77	1	73	-1	x	x	x	x
C[C@H](CO)N1C[C@H](C)[C@@H](CN(C)Cc2ccc(-c3ccccc3)cc2)Oc2ncc(C#CCN(C)C)cc2C1=O	x	x	u	5	108*	82	33	104*
CCCNC(=O)N1[C@@H](CO)[C@H](c2ccccc2)[C@@H]1CNC(=O)c1cccc(F)c1	-45	x	102*	-1	-3	12	-19	-2
Cc1c(Br)c([N+](=O)[O-])nn1CC(=O)Nc1ccc(F)cc1	x	0	x	x	x	x	x	x
C[C@@H]1CN([C@@H](C)CO)S(=O)(=O)c2ccc(-c3ccncc3)cc2O[C@@H]1CN(C)Cc1ccncc1	9	20	105*	1	100*	68	36*	65*
COc1cc(C(=O)Nc2ccc(S(=O)(=O)Nc3ccccn3)cc2)cc(OC)c1OC	x	0	x	x	x	x	x	x
COc1ccc(C#Cc2ccc([C@H]3[C@@H](CO)N4CCCCN(Cc5ccccc5F)C[C@H]34)cc2)cc1	-72	x	-9	-1	x	x	x	x
CC(C)(C)[S@](=O)N1Cc2cc(C(=O)NCc3ccncc3)nc(-c3cccc(-c4cccc(C#N)c4)c3)c2[C@@H]1CCO	-66	0	72	-1	x	x	x	x
CC(C)(Oc1ccc(Cl)cc1)C(=O)Nc1cccc(-c2nc3ncccc3o2)c1	x	0	x	x	x	x	x	x
O=C(NO)c1ccc(C(=O)N/N=C/c2cc(O)ccc2[N+](=O)[O-])cc1	x	0	x	x	x	x	x	x
COc1ccc(C(C)C)cc1S(=O)(=O)n1cnc2ccccc21	x	0	x	x	x	x	x	x
COc1ccc(C)cc1NC(=O)CN(C)S(=O)(=O)c1ccccc1	x	0	x	x	x	x	x	x
NC(=O)c1ccc2nc3ccsc3c(=O)n2c1	x	-1	x	x	x	x	x	x
COc1ccc(NC(=O)COc2ccc(Cl)c(C)c2)c([N+](=O)[O-])c1	x	-1	x	x	x	x	x	x
O=C(C[C@@H]1CC[C@H]2[C@@H](COC[C@H](O)CN2Cc2ccc3c(c2)OCO3)O1)Nc1ccccc1	-14	x	41	1	x	x	x	x
Cc1ccc(-c2ccc3c(c2)O[C@H](CN(C)Cc2ccncc2)[C@H](C)CN([C@@H](C)CO)S3(=O)=O)cc1	-12	x	119*	3	90	80	u	99*
C[C@@H](O)C#Cc1ccc([C@H]2[C@@H](CO)N3CCCCN(S(=O)(=O)Cc4ccccc4)C[C@H]23)cc1	-16	x	45	-1	x	x	x	x
C[C@H](CO)N1C[C@H](C)[C@H](CN(C)CC2CCCCC2)OCCCC[C@H](C)Oc2ccc(NC(=O)Nc3ccc(C(F)(F)F)cc3)cc2C1=O	-78	x	95*	-1	91	106*	120*	105*
